From paper PMC8798225 (Nature, 2021)

Tests used:
Ubc2 = biological target: T1, Ubc2 (Saccharomyces cerevisiae, UniProt P06104); assay: Accessibility of the catalytic cysteine; assay type: biochemical; conditions: fluorescein-5-maleimide, presence or absence of synthetic U2BR peptide; average fluorescence, n = 2
T1 sequence (P06104 1-172): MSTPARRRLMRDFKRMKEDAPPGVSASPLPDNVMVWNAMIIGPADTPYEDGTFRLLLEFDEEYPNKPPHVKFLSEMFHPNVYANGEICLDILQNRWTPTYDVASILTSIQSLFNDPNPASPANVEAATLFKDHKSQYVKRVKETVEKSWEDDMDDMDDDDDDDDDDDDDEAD

Ubr1 [1] = biological target: T2, Ubr1 (Saccharomyces cerevisiae, UniProt P19812); assay: In vitro Ubr1-dependent ubiquitination assay; assay type: biochemical; conditions: n = 2
In short: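 Multi-turnover reaction at 30 °C in 50 mM HEPES pH 7.5, 0.15 M NaCl, 10 mM MgCl2, 5 mM ATP. It contained 0.1 µM Uba1, 4 µM Ubc2, 0.25 µM Ubr1 (wild-type or mutant at the same level), 80 µM Ub and 5 µM substrate. Substrate was Degron or Ub-Degron labelled at an added C-terminal Cys with fluorescein-5-maleimide. Reactions were stopped in SDS sample buffer and resolved by SDS-PAGE with fluorescence imaging.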

Ubr1 [2] = biological target: T2, Ubr1; assay: Single-turnover pulse-chase Ub transfer, elongation step; assay type: biochemical; conditions: 0.5 μM Ubr1, 30 °C, 5 min, n = 2
[3] = biological target: T3, Ubc2 (Saccharomyces cerevisiae), wild type (Saccharomyces cerevisiae, UniProt P06104 3-152); assay: ITC
T3 sequence: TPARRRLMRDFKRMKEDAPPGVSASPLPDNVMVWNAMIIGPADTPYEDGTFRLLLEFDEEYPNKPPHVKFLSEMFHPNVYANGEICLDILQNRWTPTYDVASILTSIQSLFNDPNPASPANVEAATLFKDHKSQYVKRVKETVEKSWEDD

T2 sequence (P19812 whole entry, one chain of several): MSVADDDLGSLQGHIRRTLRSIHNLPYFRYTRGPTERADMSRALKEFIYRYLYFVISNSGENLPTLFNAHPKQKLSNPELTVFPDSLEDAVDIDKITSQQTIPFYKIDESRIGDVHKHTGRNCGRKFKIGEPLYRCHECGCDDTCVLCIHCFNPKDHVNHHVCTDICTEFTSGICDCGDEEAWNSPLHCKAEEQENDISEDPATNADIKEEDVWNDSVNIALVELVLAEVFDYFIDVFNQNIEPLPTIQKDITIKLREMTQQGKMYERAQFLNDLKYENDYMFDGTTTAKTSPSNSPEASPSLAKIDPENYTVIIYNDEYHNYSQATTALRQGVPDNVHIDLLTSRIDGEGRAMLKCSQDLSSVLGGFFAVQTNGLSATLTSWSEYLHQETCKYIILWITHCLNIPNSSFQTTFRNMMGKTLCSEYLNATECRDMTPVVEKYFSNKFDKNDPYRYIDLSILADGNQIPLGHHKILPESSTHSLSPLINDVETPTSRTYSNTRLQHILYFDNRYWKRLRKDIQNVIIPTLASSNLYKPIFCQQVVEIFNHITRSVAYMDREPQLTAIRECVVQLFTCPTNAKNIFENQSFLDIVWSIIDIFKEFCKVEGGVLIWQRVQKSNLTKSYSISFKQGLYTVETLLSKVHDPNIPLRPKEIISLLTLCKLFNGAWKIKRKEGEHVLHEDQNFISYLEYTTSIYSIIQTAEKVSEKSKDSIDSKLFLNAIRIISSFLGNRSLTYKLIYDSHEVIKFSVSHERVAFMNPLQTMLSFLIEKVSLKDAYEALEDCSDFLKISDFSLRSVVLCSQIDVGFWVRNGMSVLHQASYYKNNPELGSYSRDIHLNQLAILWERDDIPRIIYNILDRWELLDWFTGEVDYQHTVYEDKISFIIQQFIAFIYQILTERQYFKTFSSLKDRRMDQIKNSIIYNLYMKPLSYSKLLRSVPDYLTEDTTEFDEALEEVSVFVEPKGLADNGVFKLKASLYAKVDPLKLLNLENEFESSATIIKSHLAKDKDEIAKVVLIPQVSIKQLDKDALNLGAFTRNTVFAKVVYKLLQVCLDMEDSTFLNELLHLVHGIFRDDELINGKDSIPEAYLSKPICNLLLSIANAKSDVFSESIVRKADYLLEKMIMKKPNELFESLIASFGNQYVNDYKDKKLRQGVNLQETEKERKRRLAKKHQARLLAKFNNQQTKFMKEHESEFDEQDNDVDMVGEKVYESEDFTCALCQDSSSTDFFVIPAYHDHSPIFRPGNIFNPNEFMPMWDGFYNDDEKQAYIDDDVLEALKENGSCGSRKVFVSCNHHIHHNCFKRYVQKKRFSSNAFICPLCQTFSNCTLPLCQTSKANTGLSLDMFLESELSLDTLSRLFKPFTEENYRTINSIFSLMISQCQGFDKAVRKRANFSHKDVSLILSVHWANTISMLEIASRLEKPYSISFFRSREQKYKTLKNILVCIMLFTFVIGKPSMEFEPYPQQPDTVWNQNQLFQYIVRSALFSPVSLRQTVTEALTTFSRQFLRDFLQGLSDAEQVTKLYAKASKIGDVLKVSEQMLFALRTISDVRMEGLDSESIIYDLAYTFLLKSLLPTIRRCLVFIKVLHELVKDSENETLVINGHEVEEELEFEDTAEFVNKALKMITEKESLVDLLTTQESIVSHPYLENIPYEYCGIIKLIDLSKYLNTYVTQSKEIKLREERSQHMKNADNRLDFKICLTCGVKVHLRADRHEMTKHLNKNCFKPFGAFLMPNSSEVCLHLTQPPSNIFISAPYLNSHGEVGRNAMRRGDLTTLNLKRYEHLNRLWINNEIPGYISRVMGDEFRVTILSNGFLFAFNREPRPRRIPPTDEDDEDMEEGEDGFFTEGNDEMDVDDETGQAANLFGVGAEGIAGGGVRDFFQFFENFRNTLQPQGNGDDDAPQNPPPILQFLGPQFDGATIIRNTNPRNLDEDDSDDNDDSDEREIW

U2BR peptide: free U2BR peptide (Ubr1 1165-1200), Ubc2 binding region (KERKRRLAKKHQARLLAKFNNQQTKFMKEHESEFDE; UniProt P19812 1165-1200, looked up, fragment)
accessibility of the catalytic cysteine (C88) of Ubc2 (Ubc2): decreased | inhibition of polyubiquitination by free U2BR peptide (Ubr1 [1]; increasing concentrations of synthetic U2BR peptide): inhibited polyubiquitination in a dose-dependent manner

UBLM mutant: Ubr1 Ub binding loop mutant H678A/V679A/L680A/H681A
transfer of fluorescent Ub from Ubc2 to Ub-Degron (Ubr1 [2]): failed to transfer fluorescent Ub from Ubc2 to Ub-Degron | monoubiquitinated product (Ubr1 [1]; Hs-Type-1 Degron and Type-2 Degron as substrates): accumulation of monoubiquitinated product | Ub transfer to Degron versus Ub-Degron (Ubr1 [1]; UBLM mutant of Ubr1): transferred more Ub to Degron than to Ub-Degron | polyubiquitination of Degron and Ub-Degron (effect of mutation) (Ubr1 [1]; fluorescent Degron and Ub-Degron, 30 °C, pH 7.5): substantially reduced

KERKRRLAKKHQARLLAKFNNQQTKFMKEHESEFDE (peptide, UniProt P19812 1165-1200, looked up) [U2BR peptide (Ubr1 1165-1200)]
Kd [3]: 143 ± 45 nM

B1: N65A: N65A mutation of Ubc2 (protein, UniProt P06104 1-172, looked up, variant N65A)
Ubiquitin-conjugating enzyme …: MSTPARRRLMRDFKRMKEDAPPGVSASPLPDNVMVWNAMIIGPADTPYEDGTFRLLLEFDEEYPAKPPHVKFLSEMFHPNVYANGEICLDILQNRWTPTYDVASILTSIQSLFNDPNPASPANVEAATLFKDHKSQYVKRVKETVEKSWEDDMDDMDDDDDDDDDDDDDEAD
amount of polyubiquitinated Degron (Ubr1 [1]; Ubc2 N65A mutation): increased the amount of polyubiquitinated Degron

B2: Ubc2 (C88S): catalytically inactive Ubc2 (protein)
chain: TPARRRLMRDFKRMKEDAPPGVSASPLPDNVMVWNAMIIGPADTPYEDGTFRLLLEFDEEYPNKPPHVKFLSEMFHPNVYANGEISLDILQNRWTPTYDVASILTSIQSLFNDPNPASPANVEAATLFKDHKSQYVKRVKETVEKSWEDD
modifications: left off: His tag, N-terminal, state not stated
inhibitory effect of pre-mixed inactive Ubc2 on ubiquitination (Ubr1 [1]; increasing doses up to 12.5 μM pre-mixed with Ubr1 and Degron, then wild-type Ubc2 at 4 μM): Minimal inhibitory effects
